Compounds with a hit are over-represented: about 4.8% of the library has one in this group of screens.
UPR CHOP act: activators of apoptotic arm of unfolded protein response (CHOP) | CHO-CHOP luciferase reporter, UPR activation, luminescence; percent of tunicamycin response over DMSO baseline | activation, % at 10 µM | 330,000 compounds, 0.34% hits | AID 449763;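 active means at 10 µM dose, activation of 40% or more, normalized to positive control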;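 further: 100% = tunicamycin at 10 µg/mL and 0% = DMSO alone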
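Material: CHO-CHOP cells, stable luciferase reporter of PERK-eIF2a-CHOP signalling; quantity: 500 reporter cells seeded per well; buffer or medium: F12 medium containing 10% fetal bovine serum; compound: one dose, 10 µM in 0.5% DMSO; incubation: 6 h compound treatment, 37 °C; measured by: Steady-Glo luciferase luminescence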
Beta cell apopt: blocks beta cell apoptosis; INS-1E cytokine-induced death, ATP luminescence, 48 h; percent of positive-control rescue, neutral wells zero; protection from apoptosis, % (no concentration beside the values); 300,000 compounds, 0.8% hits; AID 435005;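 active means Every replicate reaches about 75%, or at least half do and their mean reaches it too, limit read from the data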;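 further: 0% = cytokine-treated negative control wells and 100% = positive control rescue; higher means more ATP so stronger rescue from cytokine killing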
SKKanGAS inh: SKKanGAS growth inhibition; S. pyogenes SKKanGAS, kanamycin growth, BacTiter-Glo, 6 h; inhibition, % at 7.5 µM; 300,000 compounds, 1.3% hits; AID 1662;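 active means mean replicate score, as percent of positive control median, at least 50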;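 further: strain carries kanamycin resistance gene driven by streptokinase promoter and grows in 40 µg/ml kanamycin; loss of luminescence reflects streptokinase promoter inhibition or plain growth inhibition; 0% = median of DMSO wells and 100% = positive control at its reference dose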
XBP1 UPR activ: adaptive UPR (XBP1) activation; CHO-XBP1 luciferase reporter, IRE1-XBP1 UPR activation, luminescence; percent of tunicamycin response, DMSO as zero; activation, % at 20 µM; 330,000 compounds, 0.33% hits; AID 463104;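 active means versus positive control, 20 µM dose yields 30% or more activation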;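 further: 100% = tunicamycin at 10 µg/mL and 0% = DMSO only wells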
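Signal: luciferase luminescence; Assay system: CHO-XBP1 luciferase reporter cells; Amount: one thousand reporter cells per well; Dosing: 20 µM single concentration, DMSO 1%; Benchmarks: high control tunicamycin 10 µg/mL final, low control DMSO vehicle only; Schedule: 6 h compound exposure at 37 °C, 5% CO2; Evaluation: percent activation relative to tunicamycin reference.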
Mdm2-MdmX inh: human Mdm2/MdmX binding inhibition; O15151+Q00987; SaOS-2 split-luciferase Mdm2/MdmX complementation, luminescence; inhibition, % at 8 µM; 330,000 compounds, 3% hits; AID 485346;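 active means inhibition of at least 50% at 8 µM in the primary screen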
Target sequence (O15151 whole entry, looked up): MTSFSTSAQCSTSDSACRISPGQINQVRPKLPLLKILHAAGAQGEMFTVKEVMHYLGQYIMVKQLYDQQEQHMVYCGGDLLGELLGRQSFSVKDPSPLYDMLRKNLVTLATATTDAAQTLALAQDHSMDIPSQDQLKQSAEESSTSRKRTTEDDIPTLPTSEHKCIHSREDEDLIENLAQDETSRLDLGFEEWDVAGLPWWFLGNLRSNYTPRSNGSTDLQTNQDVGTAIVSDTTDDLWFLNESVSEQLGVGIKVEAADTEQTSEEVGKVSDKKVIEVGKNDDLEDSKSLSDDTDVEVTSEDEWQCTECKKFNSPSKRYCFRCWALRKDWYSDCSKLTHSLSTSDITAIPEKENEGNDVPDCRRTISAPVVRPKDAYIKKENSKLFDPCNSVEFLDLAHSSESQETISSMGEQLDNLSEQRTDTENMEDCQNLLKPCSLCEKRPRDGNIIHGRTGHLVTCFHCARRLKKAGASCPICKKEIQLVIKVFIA
Target sequence (Q00987 whole entry, looked up): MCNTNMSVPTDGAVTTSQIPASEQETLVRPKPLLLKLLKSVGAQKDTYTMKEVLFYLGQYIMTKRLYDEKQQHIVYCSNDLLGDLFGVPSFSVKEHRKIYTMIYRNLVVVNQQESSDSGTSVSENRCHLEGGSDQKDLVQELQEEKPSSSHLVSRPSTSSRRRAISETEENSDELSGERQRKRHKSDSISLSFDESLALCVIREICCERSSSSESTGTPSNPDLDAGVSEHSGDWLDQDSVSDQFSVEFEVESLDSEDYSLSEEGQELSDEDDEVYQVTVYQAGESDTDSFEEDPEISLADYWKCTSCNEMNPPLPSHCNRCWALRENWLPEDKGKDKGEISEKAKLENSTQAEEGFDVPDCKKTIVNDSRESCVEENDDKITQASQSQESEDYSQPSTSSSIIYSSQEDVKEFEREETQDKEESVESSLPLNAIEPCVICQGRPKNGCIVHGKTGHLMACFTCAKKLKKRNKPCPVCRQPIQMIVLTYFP
CSC inhib: cancer stem cell inhibition. cancer stem cell-like cells viability, luminescence. inhibition, % at 7.5 µM. 300,000 compounds, 1.1% hits; in the data active means inhibition above about 75%; tested in HMLE shEcad cells
Mdm2 MdmX conf: confirmation of human Mdm2/MdmX interaction inhibitors; 10,000 compounds, 55% hits; shares compounds with Mdm2-MdmX inh; Mdm2-MdmX binding, luminescent assay; inhibition, % at 8 µM; AID 489028; in the data active means inhibition above about 40%
FLuc counter: counter-screen for Mdm2/MdmX inhibitors: full-length luciferase; shares compounds with Mdm2-MdmX inh; SaOS-2 full-length luciferase counterscreen, luminescence; inhibition, % at 8 µM; 6,200 compounds, 77% hits;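 active means mean inhibition at 8 µM reaching about 37%, which flags the compound as non-specific, limit read from the data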;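 further: p53-null SaOS-2 cells with luciferase driven by a doxycycline-inducible promoter; compound on cells about two nights before reading with doxycycline added after day one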
* = called active by the depositor; / = no result given.

SMILES	UPR CHOP act	Beta cell apopt	SKKanGAS inh	XBP1 UPR activ	Mdm2-MdmX inh	CSC inhib	Mdm2 MdmX conf	FLuc counter
O=C(COC(=O)c1cc(Br)ccc1O)NNC(=O)c1cccs1	1.2	-5.5	/	-0.7	-0.3	/	/	/
CCCN(CC(=O)Nc1ccccc1C)C(=O)CSc1ccccc1C	2.6	-5.4	/	-1.8	-9.3	-9.7	/	/
COc1ccccc1-c1ccc(/C=C2\C=CC(=O)O2)o1	22.0	-38.5	6.3	3.0	14.6	3.8	/	/
Cc1coc2cc3oc(=O)cc(C)c3cc12	3.5	0.8	-13.5	0.5	13.7	17.2	/	/
CCOC(=O)c1ccc(-c2ccc(/C=N/NC(=O)CN(c3ccccc3Br)S(C)(=O)=O)o2)cc1	9.4	8.4	30.5	7.9	51.0*	41.2	-4.0	/
O=C(Nc1nc(-c2cccs2)cs1)c1ccco1	4.8	/	4.6	7.5	-110.8	-12.2	/	/
O=[N+]([O-])c1ccc(N2CCN(CC3CCCCC3)CC2)cc1	3.8	6.8	2.9	-3.4	1.5	-10.0	/	/
Cc1ccc(S(=O)(=O)c2c(N)n(CCCN(C)C)c3nc4ccccc4nc23)cc1	2.0	/	4.5	0.1	54.0*	/	10.7	/
CCOc1ccc2nc(-c3ccccc3)nc(SCC(=O)Nc3ncc(C)s3)c2c1	18.8	-6.2	2.3	21.2	74.9*	-5.5	18.8	/
CCOc1ccc(-c2cnc(NCc3cccc4ccccc34)n2CCOC)cc1	3.8	41.0	11.7	1.6	88.2*	45.3	25.4	/
Clc1cccc(Cl)c1CSc1nnc(-c2ccncc2)s1	5.7	-2.7	-8.3	8.5	77.9*	8.7	32.8	/
CCOC(=O)c1c(C)oc2c1c(C=NCCO)c(O)c1ccccc12	/	/	28.1	/	/	/	/	/
COc1ccc(N(S(=O)(=O)c2ccccc2)S(=O)(=O)c2ccccc2)c(N)c1	1.7	0.8	1.9	-5.9	36.6	30.4	/	/
C/C(=N\NC(=O)c1nnn(-c2nonc2N)c1-c1cccs1)c1ccc(C)cc1	1.9	2.1	1.2	14.6	70.6*	-2.4	2.2	/
COC(=O)c1cc(C(=O)N2CCN(c3cccc(C)c3C)CC2)cc([N+](=O)[O-])c1	-0.5	2.1	11.7	0.0	54.5*	57.3	48.3*	54.2*
Cc1occc1C(=O)O/N=C(\N)c1ccc(Cl)cc1	7.9	/	-2.3	3.5	99.6*	-5.9	50.1*	148.4*
COc1ccc(S(=O)(=O)Nc2c(C)nn(C)c2C)cc1Br	1.4	1.0	/	-0.3	18.6	-14.4	/	/
CCn1c(=O)cc(SCC(=O)Nc2ccc(C)cn2)c2ccccc21	-2.6	51.7	0.4	-1.3	100.4*	64.1	69.5*	143.1*
Cc1cc(OCC(=O)Nc2nccs2)c2c(C)cc(=O)oc2c1	11.0	-0.5	22.5	-1.3	90.3*	-18.3	0.7	/
CN(C)c1ccc(/C=N/NC(=O)CN2CCCCC2)cc1Br	-0.7	-2.6	-4.4	-0.1	-11.9	-11.7	/	/
COc1ccc(NC(=O)Nc2ccc(O)c3ccccc23)cc1	1.8	9.3	18.2	-3.6	26.7	25.0	/	/
Cc1cccc(OCC(=O)NC(=S)Nc2ccccc2N2CCOCC2)c1C	3.1	-0.4	-6.0	-1.4	73.3*	20.8	14.6	/
CCOc1ccc2c(c1)C(=O)C(=O)N2CC1COc2ccccc2O1 (stereo not drawn)	-1.0	2.9	0.6	24.5	68.8*	19.0	30.2	/
CCOc1ccc(CCNC(=O)COC(=O)c2cc(=O)[nH]c3ccccc23)cc1OCC	1.2	1.5	7.3	-0.9	12.8	-9.2	/	/
O=S(=O)(Nc1cccc(-c2ccc3nncn3n2)c1)c1cccc(F)c1	-0.8	2.2	12.5	-0.7	8.6	-3.8	/	/
CCOC(=O)c1cc(-c2ccccc2)sc1NC(=O)COC(=O)c1ccc(Cl)c(S(N)(=O)=O)c1	9.5	4.9	2.4	19.3	53.7*	18.1	82.3*	87.8*

Compound activity as filed in PubChem.
